# Experimental data: ChEMBL document CHEMBL5058577, “EUbOPEN Chemogenomics Library 2 (Multiplex)” (2022)
# Tested on: HEK-293T
# Assay: Multiplex assay against HEK293T
# Format: toxicity, cell-based
# Conditions: human
# Method in brief: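 Live cells were stained at seeding with Hoechst33342, BioTracker Green Microtubule Cytoskeleton Dye, MitoTracker Red and Annexin V Alexa Fluor 680. Following compound addition, they were imaged on a CQ1 microscope at 37°C and 5% CO2 and gated by CellPathfinder machine learning into Hoechst high-intensity objects or normal cells, with normal cells split into healthy, pyknosed or fragmented nuclei and pyknosed cells into mitotic or apoptotic. Tubulin, mitochondrial-mass and membrane-permeability phenotypes are per cents of healthy-nucleus cells.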
# [1] = 12 h, 1 µM, compound concentration 1 uM, replicate 1
# [2] = 12 h, 1 µM, compound concentration 1 uM, replicate 2
# [3] = 12 h, 10 µM, compound concentration 10 uM, replicate 1
# [4] = 12 h, 10 µM, compound concentration 10 uM, replicate 2
# [5] = 24 h, 1 µM, compound concentration 1 uM, replicate 1
# [6] = 24 h, 1 µM, compound concentration 1 uM, replicate 2
# [7] = 24 h, 10 µM, compound concentration 10 uM, replicate 1
# [8] = 24 h, 10 µM, compound concentration 10 uM, replicate 2
# [9] = 48 h, 1 µM, compound concentration 1 uM, replicate 1
# [10] = 48 h, 1 µM, compound concentration 1 uM, replicate 2
# [11] = 48 h, 10 µM, compound concentration 10 uM, replicate 1
# [12] = 48 h, 10 µM, compound concentration 10 uM, replicate 2
smiles,measurement,setting,value
CN(C)c1ccnc2sc3c(=O)n(N4CCCCCC4)cnc3c12,Population Apoptotic (%),[1],45%
same,Population Fragmented Nuclei (%),[1],9%
same,Population Healthy Nuclei (%),[1],76%
same,Population Hoechst High Intensity Objects (%),[1],4%
same,Population Membrane Permeable-Phenotype (%),[1],1%
same,Population Mitochondria Different-Phenotype (%),[1],50%
same,Population Mitotic Cells (%),[1],54%
same,Population Normal (%),[1],95%
same,Population Pyknosed Nuclei (%),[1],13%
same,Population Tubulin-Different-Phenotype (%),[1],43%
same,Total Cell Count,[1],360
same,Population Apoptotic (%),[2],51%
same,Population Fragmented Nuclei (%),[2],5%
same,Population Healthy Nuclei (%),[2],82%
same,Population Hoechst High Intensity Objects (%),[2],8%
same,Population Membrane Permeable-Phenotype (%),[2],0%
same,Population Mitochondria Different-Phenotype (%),[2],67%
same,Population Mitotic Cells (%),[2],48%
same,Population Normal (%),[2],91%
same,Population Pyknosed Nuclei (%),[2],12%
same,Population Tubulin-Different-Phenotype (%),[2],25%
same,Total Cell Count,[2],335
same,Population Apoptotic (%),[3],36%
same,Population Fragmented Nuclei (%),[3],4%
same,Population Healthy Nuclei (%),[3],81%
same,Population Hoechst High Intensity Objects (%),[3],10%
same,Population Membrane Permeable-Phenotype (%),[3],0%
same,Population Mitochondria Different-Phenotype (%),[3],78%
same,Population Mitotic Cells (%),[3],63%
same,Population Normal (%),[3],89%
same,Population Pyknosed Nuclei (%),[3],14%
same,Population Tubulin-Different-Phenotype (%),[3],79%
same,Total Cell Count,[3],387
same,Population Apoptotic (%),[4],59%
same,Population Fragmented Nuclei (%),[4],9%
same,Population Healthy Nuclei (%),[4],72%
same,Population Hoechst High Intensity Objects (%),[4],13%
same,Population Mitochondria Different-Phenotype (%),[4],76%
same,Population Mitotic Cells (%),[4],40%
same,Population Normal (%),[4],86%
same,Population Pyknosed Nuclei (%),[4],17%
same,Population Tubulin-Different-Phenotype (%),[4],59%
same,Total Cell Count,[4],308
same,Population Apoptotic (%),[5],30%
same,Population Fragmented Nuclei (%),[5],10%
same,Population Healthy Nuclei (%),[5],76%
same,Population Hoechst High Intensity Objects (%),[5],4%
same,Population Membrane Permeable-Phenotype (%),[5],1%
same,Population Mitochondria Different-Phenotype (%),[5],27%
same,Population Mitotic Cells (%),[5],70%
same,Population Normal (%),[5],95%
same,Population Pyknosed Nuclei (%),[5],12%
same,Population Tubulin-Different-Phenotype (%),[5],24%
same,Total Cell Count,[5],510
same,Population Apoptotic (%),[6],25%
same,Population Fragmented Nuclei (%),[6],7%
same,Population Healthy Nuclei (%),[6],84%
same,Population Hoechst High Intensity Objects (%),[6],5%
same,Population Membrane Permeable-Phenotype (%),[6],0%
same,Population Mitochondria Different-Phenotype (%),[6],51%
same,Population Mitotic Cells (%),[6],74%
same,Population Normal (%),[6],94%
same,Population Pyknosed Nuclei (%),[6],7%
same,Population Tubulin-Different-Phenotype (%),[6],22%
same,Total Cell Count,[6],470
same,Population Apoptotic (%),[7],42%
same,Population Fragmented Nuclei (%),[7],7%
same,Population Healthy Nuclei (%),[7],76%
same,Population Hoechst High Intensity Objects (%),[7],8%
same,Population Membrane Permeable-Phenotype (%),[7],0%
same,Population Mitochondria Different-Phenotype (%),[7],80%
same,Population Mitotic Cells (%),[7],57%
same,Population Normal (%),[7],91%
same,Population Pyknosed Nuclei (%),[7],16%
same,Population Tubulin-Different-Phenotype (%),[7],71%
same,Total Cell Count,[7],428
same,Population Apoptotic (%),[8],66%
same,Population Fragmented Nuclei (%),[8],10%
same,Population Healthy Nuclei (%),[8],74%
same,Population Hoechst High Intensity Objects (%),[8],13%
same,Population Mitochondria Different-Phenotype (%),[8],75%
same,Population Mitotic Cells (%),[8],33%
same,Population Normal (%),[8],86%
same,Population Pyknosed Nuclei (%),[8],15%
same,Population Tubulin-Different-Phenotype (%),[8],53%
same,Total Cell Count,[8],359
same,Population Apoptotic (%),[9],27%
same,Population Fragmented Nuclei (%),[9],13%
same,Population Healthy Nuclei (%),[9],78%
same,Population Hoechst High Intensity Objects (%),[9],2%
same,Population Membrane Permeable-Phenotype (%),[9],0%
same,Population Mitochondria Different-Phenotype (%),[9],23%
same,Population Mitotic Cells (%),[9],72%
same,Population Normal (%),[9],97%
same,Population Pyknosed Nuclei (%),[9],7%
same,Population Tubulin-Different-Phenotype (%),[9],14%
same,Total Cell Count,[9],721
same,Population Apoptotic (%),[10],20%
same,Population Fragmented Nuclei (%),[10],11%
same,Population Healthy Nuclei (%),[10],82%
same,Population Hoechst High Intensity Objects (%),[10],3%
same,Population Membrane Permeable-Phenotype (%),[10],2%
same,Population Mitochondria Different-Phenotype (%),[10],31%
same,Population Mitotic Cells (%),[10],80%
same,Population Normal (%),[10],96%
same,Population Pyknosed Nuclei (%),[10],6%
same,Population Tubulin-Different-Phenotype (%),[10],15%
same,Total Cell Count,[10],663
same,Population Apoptotic (%),[11],70%
same,Population Fragmented Nuclei (%),[11],15%
same,Population Healthy Nuclei (%),[11],72%
same,Population Hoechst High Intensity Objects (%),[11],8%
same,Population Membrane Permeable-Phenotype (%),[11],0%
same,Population Mitochondria Different-Phenotype (%),[11],66%
same,Population Mitotic Cells (%),[11],29%
same,Population Normal (%),[11],91%
same,Population Pyknosed Nuclei (%),[11],12%
same,Population Tubulin-Different-Phenotype (%),[11],54%
same,Total Cell Count,[11],497
same,Population Apoptotic (%),[12],57%
same,Population Fragmented Nuclei (%),[12],11%
same,Population Healthy Nuclei (%),[12],75%
same,Population Hoechst High Intensity Objects (%),[12],6%
same,Population Mitochondria Different-Phenotype (%),[12],63%
same,Population Mitotic Cells (%),[12],42%
same,Population Normal (%),[12],93%
same,Population Tubulin-Different-Phenotype (%),[12],45%
same,Total Cell Count,[12],450
